RAM inhibit = inhibitors of the yeast RAM network, primary screen, dse1pr::URA3 reporter, 5-FOA selection; inhibition, % at 50 µM; S. cerevisiae dse1pr::URA3 reporter, 5-FOA growth OD615, 2 d; analog-sensitive cbk1-as2 kinase mutant strain; AID 868, 2007; hit rate 1.8% among 190,000;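 active = inhibition above a set limit, 3 SD over mean compound inhibition, cut at about 8.4% in these data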;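 note: inhibition rescues growth on 5-FOA so higher OD means more RAM inhibition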
WT yeast gro inh = growth inhibition of WT strain, primary screen, mitochondrial fusion inhibitor project, WT and mutant strains, chemical genetic; mitochondrial fusion phenotypic screen; inhibition, % at 10 µM; hit rate 2.1% among 190,000; AID 1362, 2008; in the data active = inhibition above about 58%; tested in S. cerevisiae
L major viab = Leishmania major promastigote growth inhibition, primary screen. Leishmania major promastigotes, resazurin fluorescence viability. inhibition, % at 10 µM. hit rate 9% among 200,000. AID 1063, 2008; in the data active = inhibition above about 50%;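 note: promastigotes grown with compound for 44 hours at 28 °C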
ABCG2 block = ABCG2 efflux pump inhibitors, primary screen, multiplex with ABCB1, IgMXP3 cells, flow cytometry; hit rate 0.1% among 190,000; inhibition, % at 6.6 µM; AID 1325, 2008; Broad substrate specificity ATP-binding cassette transporter ABCG2 (Homo sapiens), Q9UNQ0; JC-1 efflux;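 active = inhibition above 80%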
Target sequence (Q9UNQ0 whole entry, looked up): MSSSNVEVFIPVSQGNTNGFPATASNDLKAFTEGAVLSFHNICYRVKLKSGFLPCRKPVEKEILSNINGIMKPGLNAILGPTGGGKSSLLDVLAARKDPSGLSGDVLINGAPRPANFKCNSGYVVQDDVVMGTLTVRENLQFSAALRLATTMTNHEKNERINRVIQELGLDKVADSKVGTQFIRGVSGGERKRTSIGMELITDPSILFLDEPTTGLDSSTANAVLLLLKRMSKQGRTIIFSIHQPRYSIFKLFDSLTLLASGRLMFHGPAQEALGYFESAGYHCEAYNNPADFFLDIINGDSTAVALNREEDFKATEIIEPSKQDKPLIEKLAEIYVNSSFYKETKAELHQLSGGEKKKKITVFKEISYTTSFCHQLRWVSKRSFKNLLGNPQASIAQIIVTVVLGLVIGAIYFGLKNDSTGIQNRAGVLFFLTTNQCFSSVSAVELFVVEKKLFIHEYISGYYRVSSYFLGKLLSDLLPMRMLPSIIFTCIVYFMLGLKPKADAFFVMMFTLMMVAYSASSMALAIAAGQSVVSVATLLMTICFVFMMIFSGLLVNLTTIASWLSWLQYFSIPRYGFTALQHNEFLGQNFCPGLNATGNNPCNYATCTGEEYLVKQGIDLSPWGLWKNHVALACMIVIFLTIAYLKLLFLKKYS
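Incubation: cells with compound and JC-1, 10 min at 25 °C, rotating, no wash / Test system: IgMXP3 (ABCG2) plus far-red-tagged CCRF-Adr (ABCB1) cells / Compound dosing: one concentration, 6.6 µM final / Also added: JC-1 fluorescent substrate / Evaluation: efflux inhibition in percent versus controls / Detection: flow cytometry, 530 nm JC-1 signal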
ABCB1 block = ABCB1 efflux pump inhibitors, primary screen, cell-based, multiplex, flow cytometry, ABCG2 counter-screen; ATP-dependent translocase ABCB1 (Homo sapiens), P08183; CCRF-Adr cells, JC-1 efflux; inhibition, % at 6.6 µM; hit rate 0.067% among 190,000; AID 1326, 2008; in the data active = inhibition above about 40%;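 note: higher value means more JC-1 retained so stronger ABCB1 efflux block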
A number is an active result. An excerpt weighted towards active compounds, which were near 12% of everything screened.

For O=C(/C=C/c1cccs1)Nc1ccc(N2CCOCC2)c(S(=O)(=O)Nc2ccccc2Cl)c1 the results were RAM inhibit inactive, WT yeast gro inh inactive, L major viab 99, ABCG2 block inactive and ABCB1 block inactive.
For O=C(CSc1nc2cc(Cl)ccc2o1)c1cccs1 the results were RAM inhibit inactive, WT yeast gro inh inactive, L major viab 57, ABCG2 block inactive and ABCB1 block inactive.
`Cc1ccc(S(=O)(=O)Nc2n[nH]nc2C(=O)NC2CCCCC2)cc1` gave RAM inhibit inactive, WT yeast gro inh inactive, L major viab inactive, ABCG2 block inactive and ABCB1 block inactive.
`O=c1c(CN2CCN(Cc3ccccc3)CC2)coc2ccc(Cl)cc12` gave RAM inhibit inactive, WT yeast gro inh inactive, L major viab 76, ABCG2 block inactive and ABCB1 block inactive.
Screening CC(C)c1ccc(NC(=S)NC2CCN(Cc3ccccc3)CC2)cc1 returned RAM inhibit inactive, WT yeast gro inh inactive, L major viab 92, ABCG2 block inactive and ABCB1 block inactive.
For Cc1cccc(-c2c3c(=O)n(C)c(=O)n(C)c3c3cccnn23)c1 the results were RAM inhibit inactive, WT yeast gro inh inactive, L major viab inactive, ABCG2 block inactive and ABCB1 block inactive.
`Cc1nc(SCC2(C)CC2(Cl)Cl)n[nH]1` (configuration not stated) gave RAM inhibit inactive, WT yeast gro inh inactive, L major viab inactive, ABCG2 block inactive and ABCB1 block inactive.
CCC(C)(C)n1nnnc1CN1CCC(c2nc3ccc(C)cc3[nH]2)CC1 was read as RAM inhibit inactive, WT yeast gro inh inactive, L major viab inactive, ABCG2 block inactive and ABCB1 block inactive.
For CN1CC(=O)N(CC(=O)Nc2cc(Cl)cc(Cl)c2)C1=O the results were RAM inhibit inactive, WT yeast gro inh inactive, L major viab inactive, ABCG2 block inactive and ABCB1 block inactive.
COc1ccc(NC(=S)N2CCN(C(=O)c3ccccc3)CC2)cc1 was read as RAM inhibit inactive, WT yeast gro inh inactive, L major viab inactive, ABCG2 block inactive and ABCB1 block inactive.
Screening Clc1ccc(CSc2nnc(-c3ccccn3)n2Cc2ccco2)c(Cl)c1 returned RAM inhibit inactive, WT yeast gro inh 59.5, L major viab inactive, ABCG2 block inactive and ABCB1 block inactive.
Screening CN(CCCNC(=O)c1cc2c(Cl)nc3ccccc3c2s1)Cc1ccccc1 returned RAM inhibit inactive, WT yeast gro inh inactive, L major viab 93.3, ABCG2 block inactive and ABCB1 block inactive.
CCOC(=O)C(=O)NNc1ccccc1C was read as RAM inhibit inactive, WT yeast gro inh inactive, L major viab 72 and ABCG2 block inactive.
COc1ccccc1N(C)S(=O)(=O)c1ccc(Cl)c(C(=O)OCc2c(C)noc2C)c1 was read as RAM inhibit 11, WT yeast gro inh inactive, L major viab 53, ABCG2 block inactive and ABCB1 block inactive.
CCOc1ccc(N2C(=O)/C(=C/c3cc(OC)c(OC)c(OC)c3)N(CC(=O)OC)C2=S)cc1 was read as RAM inhibit inactive, WT yeast gro inh inactive, L major viab 99.8, ABCG2 block inactive and ABCB1 block inactive.
COc1ccc(C(C(=O)NC2CCCC2)N(C(=O)c2ccoc2C)c2cc(C)cc(C)c2)cc1 (configuration not stated) was read as RAM inhibit inactive, WT yeast gro inh inactive, L major viab inactive, ABCG2 block inactive and ABCB1 block inactive.
`CCCCn1c(=NC(=O)c2ccc3c(c2)OCO3)c(C#N)cc2c(=O)n3cccc(C)c3nc21` gave RAM inhibit inactive, WT yeast gro inh inactive, L major viab 86, ABCG2 block inactive and ABCB1 block inactive.
For C/C(=N\Nc1nc2ccccc2[nH]1)c1ccc(Cl)s1 the results were RAM inhibit inactive, WT yeast gro inh inactive, L major viab 89.7, ABCG2 block inactive and ABCB1 block inactive.
Nc1cccn2c(-c3ccc(Cl)cc3)cnc12 was read as RAM inhibit inactive, WT yeast gro inh inactive, L major viab 72.8, ABCG2 block inactive and ABCB1 block inactive.
`COc1ccc(CNC(=O)Nc2ccc3c(c2)N(C)C(=O)CS3)cc1` gave RAM inhibit inactive, WT yeast gro inh inactive, L major viab inactive, ABCG2 block inactive and ABCB1 block inactive.
For Nc1cc(-c2ccc(Br)cc2)[nH]n1 the results were RAM inhibit inactive, WT yeast gro inh inactive, L major viab inactive, ABCG2 block inactive and ABCB1 block inactive.
Cc1ccc(OCCNC(=O)c2cc(C(=O)NCCOc3ccc(C)cc3)cc([N+](=O)[O-])c2)cc1 was read as RAM inhibit 8.9, WT yeast gro inh inactive, L major viab 99, ABCG2 block inactive and ABCB1 block inactive.
`N#C/C(=C\c1ccc(N2CCCCC2)c([N+](=O)[O-])c1)c1nn(-c2ccccc2)c(N)c1C#N` gave RAM inhibit inactive, WT yeast gro inh inactive, L major viab 98.8 and ABCG2 block inactive.
`COC(=O)c1ccc(NC(=O)COC(=O)c2cccc3c(=O)c(C)c(-c4ccccc4)oc23)cc1` gave RAM inhibit inactive, WT yeast gro inh inactive, L major viab inactive, ABCG2 block inactive and ABCB1 block inactive.
For N#C/C(=C\c1ccccc1)C(=O)OCC(=O)N1CCCC1 the results were RAM inhibit inactive, WT yeast gro inh inactive, L major viab inactive, ABCG2 block inactive and ABCB1 block inactive.
Screening O=C(c1ccc2c(c1)OCO2)N(CC1CCCO1)C1(C(=O)NC2CCCC2)CCCCC1 (configuration not stated) returned RAM inhibit inactive, WT yeast gro inh inactive, L major viab inactive, ABCG2 block inactive and ABCB1 block inactive.
CCSc1nc2cc(OC)c(OC)cc2c(=O)n1CC was read as RAM inhibit inactive, WT yeast gro inh inactive, L major viab inactive, ABCG2 block inactive and ABCB1 block inactive.
`CCOc1ccc(N2C(=O)CC(Sc3nc(-c4cccs4)cc(C(F)(F)F)c3C#N)C2=O)cc1` (configuration not stated) gave RAM inhibit 11, WT yeast gro inh inactive, L major viab 55, ABCG2 block inactive and ABCB1 block inactive.
C=CCn1c(SCC(=O)NC2CC2)nc2sc(CC)cc2c1=O was read as RAM inhibit inactive, WT yeast gro inh inactive, L major viab 58, ABCG2 block inactive and ABCB1 block inactive.
`CC(C)CC1(C)NC(=O)N(CC(=O)Nc2ccc3c(c2)CCC3)C1=O` (configuration not stated) gave RAM inhibit inactive, WT yeast gro inh inactive, L major viab inactive, ABCG2 block inactive and ABCB1 block inactive.
`CCOc1ccc(-n2c(C)c(C(C)=O)c(C(C)=O)c2C)cc1` gave RAM inhibit inactive, WT yeast gro inh inactive, L major viab inactive, ABCG2 block inactive and ABCB1 block inactive.
`CCCc1nc2ccccc2c(C(=O)OCC(=O)N2CCc3ccccc32)c1CC` gave RAM inhibit inactive, WT yeast gro inh inactive, L major viab 98.8, ABCG2 block inactive and ABCB1 block inactive.
O=C(Nc1ccc(OC(F)F)c(Cl)c1)Nc1ccc2c(c1)OCO2 was read as RAM inhibit inactive, WT yeast gro inh inactive, L major viab inactive, ABCG2 block inactive and ABCB1 block inactive.

Bioassay records as filed in PubChem BioAssay.
